Arr AP2 block: human beta-arrestin and AP2 interaction inhibition; FITC-arrestin peptide / GST-AP2 beads, flow cytometry; AP2 beta2 appendage carries R879A mutation; inhibition, % at 10 µM; hit rate 0.31% among 340,000;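 active means inhibition above a set limit, near 3 SD of compounds lacking own fluorescence, cut at about 54% in these data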
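System: GST-tagged AP2 beta2-adaptin appendage (R879A) on 4 µm glutathione beads / Reagent: FITC-arrestin peptide, 50 nM / Detection: HyperCyt-sampled flow cytometry, FL1 channel, ex 488/em 535 nm / Timing: 12 min plus 1 h, RT / Buffer or medium: PBS plus Tween 20 (0.05%) and BSA (0.1%)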
APOBEC3A inh: blocks human APOBEC3A ssDNA deamination. P31941. recombinant A3A, FAM/TAMRA ssDNA deamination fluorescence. inhibition, % at 20 µM. hit rate 0.41% among 330,000. AID 493011;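 active means at least 40% inhibition at 20 µM here, with at most 30% in a related deaminase screen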
Target sequence (P31941 whole entry, looked up): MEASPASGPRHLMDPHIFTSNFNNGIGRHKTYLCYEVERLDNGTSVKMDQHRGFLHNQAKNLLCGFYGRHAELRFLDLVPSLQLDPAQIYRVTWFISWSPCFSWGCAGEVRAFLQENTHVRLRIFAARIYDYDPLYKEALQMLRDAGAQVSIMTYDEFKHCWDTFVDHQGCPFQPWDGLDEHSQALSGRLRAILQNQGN
PolyA inhibitor: inhibitors of polyadenylation in S. cerevisiae | S. cerevisiae SKY197-pL101 polyadenylation reporter, beta-gal luminescence; efflux-impaired pdr1/pdr3 knockout yeast; score 100 = 6 SD above DMSO | activity score, % at 12 µM | hit rate 0.02% among 300,000 | AID 1875;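 active means lowest replicate activity score at least 50, where 100 means six control SD above control mean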;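 further: yeast exposed to compound for 9 h at 30 °C; higher score means more reporter readthrough which indicates perturbed polyadenylation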
A3G deaminase: inhibitors of human APOBEC3G DNA deaminase. Q9HC16. recombinant A3G, ssDNA deamination FAM/TAMRA fluorescence. inhibition, % at 20 µM. hit rate 0.28% among 330,000;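 active means inhibition of at least 40% at 20 µM, with no more than 30% in the related APOBEC3A deaminase screen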
UCH37 inh: human UCH37 deubiquitinating enzyme inhibition | Q9Y5K5 | purified proteasome/UCH37, Ub-AMC cleavage fluorescence | inhibition, % (concentration not given with the values) | hit rate 0.33% among 330,000;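 active means mean inhibition over replicate wells above about 20%, limit read from the data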
Target sequence (Q9Y5K5 whole entry, looked up): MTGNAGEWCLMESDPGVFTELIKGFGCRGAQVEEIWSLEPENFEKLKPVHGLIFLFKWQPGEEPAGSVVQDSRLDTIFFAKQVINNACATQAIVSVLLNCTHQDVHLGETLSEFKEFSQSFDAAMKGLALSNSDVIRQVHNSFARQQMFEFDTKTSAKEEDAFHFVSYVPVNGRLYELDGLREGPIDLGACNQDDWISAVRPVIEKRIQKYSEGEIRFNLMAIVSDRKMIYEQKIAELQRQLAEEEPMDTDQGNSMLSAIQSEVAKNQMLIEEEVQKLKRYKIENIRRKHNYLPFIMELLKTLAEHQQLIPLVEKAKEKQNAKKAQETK
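Schedule: 30 min plus 25 min, room temperature / Material: human UCH37 within purified proteasomes / Technique: AMC fluorescence intensity at 355/460 nm / Buffer or medium: pH 7.4 Tris-HCl (50 mM) with ovalbumin, ATP-MgCl2, DTT / Controls: wells without proteasome as full block, compound-free enzyme plus substrate as uninhibited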
AHR activator: human AHR activation. AHR-responsive luciferase reporter cells, luminescence. hit rate 2.5% among 320,000. P35869. activation, % at 5 µM; in the data active means activation above about 47%
Arr AP2 CP1: blocks beta-arrestin peptide binding to human AP2; GST-AP2 beads, FITC arrestin peptide binding, flow cytometry; GST-fused beta2-adaptin appendage, R879A mutant; shares compounds with Arr AP2 block; inhibition, % at 10 µM; hit rate 2% among 1,300;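 active means inhibition above a set limit, roughly 3 SD of non-fluorescent compound noise, cut at about 38% in these data; inactive means inhibition at or below that limit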;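 further: loss of bead fluorescence from 50 nM FITC arrestin peptide bound to appendage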
GST-FITC bead: GST-GSH bead binding interference, counter-screen. shares compounds with Arr AP2 block. GST-fluorescein binding to GSH beads, fluorescence. inhibition, % at 10 µM. hit rate 2% among 1,300. AID 588338;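 active means inhibition above 50%, about 3 SD of the inhibition seen with non-fluorescent compounds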;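 further: fluorescein maleimide labelled GST captured on 4 micron glutathione beads; higher means more loss of bead fluorescence from quenching or blocked binding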
Hits are given with their value; – = inactive; · = no result shown. The list is not random: actives were taken first. Their share in the collection is about 3.4%.

SMILES	Arr AP2 block	APOBEC3A inh	PolyA inhibitor	A3G deaminase	UCH37 inh	AHR activator	Arr AP2 CP1	GST-FITC bead
Cc1ccc(N2CC(c3nc4ccccc4n3C)CC2=O)cc1C (stereo unspecified)	–	–	–	–	–	–	·	·
Cc1ccc(CN2CCN(CC(=O)NN=Cc3c[nH]c4ccccc34)CC2)cc1	·	·	·	·	–	·	·	·
O=C(CSc1nc(-c2ccccc2)c(-c2ccccc2)[nH]1)Nc1nccs1	–	–	–	–	–	–	·	·
COc1ccccc1C=NNC(=O)CNC(=O)c1ccccc1	·	·	·	·	–	·	·	·
CCOC(=O)c1c(NC(C)=O)sc2c(O)c(CN3CCN(CC)CC3)ccc12	63.8	–	–	–	–	–	–	–
CC(CC(=O)NC12CC3CC(CC(C3)C1)C2)=NNC(=O)c1ccc(F)cc1	·	·	·	·	–	·	·	·
O=C(CSc1nc2c([nH]c3ccccc32)c(=O)n1-c1ccc(F)cc1)NCc1ccco1	101	–	–	–	–	–	–	–
COCCn1c(-c2ccc(Br)cc2)csc1=Nc1cccnc1	–	–	·	–	·	–	·	·
COc1ccc(C=Nn2c(=O)[nH]c3c([nH]c4ccc(C)cc43)c2=O)cc1CN1CCOCC1	·	·	·	·	–	·	·	·
O=C1c2ccccc2NC(c2cnc3ccccc3n2)N1O (stereo unspecified)	94	–	–	–	–	–	–	–
CCCc1cc(=O)[nH]c(SCC(=O)c2c[nH]c3ccccc23)n1	54	–	–	–	–	–	–	–
CC(C)(C)[C@H]1C=C(C(=O)N2CCOCC2)O[C@@H](OCCCCO)C1	54	–	–	–	–	–	–	–
CCn1c2ccccc2c2cc(NC(=O)CNCc3ccccc3OC)ccc21	–	–	–	–	–	–	·	·
O=C(Nc1ccc(S(=O)(=O)N2CCCCC2)cc1)c1ccc(=O)[nH]c1	–	–	·	–	–	–	·	·
Cc1ccc(S(=O)(=O)N2CCCCC2)cc1C(=O)NCCc1ccccc1	–	–	–	–	–	–	·	·
CC(=O)c1nn(-c2ccccc2)cc1C(=O)c1ccc(Br)cc1	104	–	–	–	–	–	–	–
CCCOc1ccc(C=NNC(=O)C(C)Sc2ccccn2)cc1OCC (stereo unspecified)	·	·	·	·	–	·	·	·
O=C(O)[C@H]1CC=C[C@H]2CCN(Cc3ccc(Cl)c(Cl)c3)C(=O)[C@@H]12	67.0	–	·	–	–	·	–	–
O=C(Nc1ccc2nc(-c3ccco3)c(-c3ccco3)nc2c1)NC1CC1	58.0	–	–	–	·	·	–	–
NC(=NOC(=O)CCCOc1ccccc1)c1ccc([N+](=O)[O-])cc1	·	·	·	·	–	·	·	·
CC(C)=CCc1c(O)ccc2c1OC(c1ccc(O)c(O)c1)CC2=O (stereo unspecified)	–	–	–	–	–	–	·	·
CN1C2=CC=CC=CC2=[N+](C)C12C=CC(=[N+]([O-])[O-])C=C2[N+](=O)[O-] (stereo unspecified)	54.1	–	–	–	–	–	–	–
C[C@H]1CN(C2CCCCC2)C(=O)[C@@H]1CC(=O)NCc1ccccc1	–	–	–	–	–	–	·	·
CC(=O)NN=C(C)c1ccc(NC(=O)c2csc(C)c2C)cc1	·	·	·	·	–	·	·	·
Cc1cc(C)n(-c2nc3ccccc3n3nnnc23)n1	–	–	–	–	–	–	·	·
SMILES	Arr AP2 block	APOBEC3A inh	PolyA inhibitor	A3G deaminase	UCH37 inh	AHR activator	Arr AP2 CP1	GST-FITC bead
Cc1ccc(CN(C(=O)c2ccccc2C)C2CCS(=O)(=O)C2)o1 (stereo unspecified)	56.1	–	–	–	–	–	–	–
COC(=O)c1ccccc1N/C=C1\CCc2c(c(C)nn2-c2ccccn2)C1=O	56	–	–	–	–	–	55	–
O=C(/C=C/c1cccs1)Nc1cccnc1	56	–	–	–	–	56	–	–
O=C(/C=C/c1ccccc1[N+](=O)[O-])NCCCN1CCCC1=O	56.6	–	–	–	–	–	–	–
O=[N+]([O-])c1ccc(NC(=S)N2CCN(S(=O)(=O)c3ccccc3)CC2)cc1	71	–	·	–	–	·	–	–
CC(=NNC(=O)CCC1C(=O)NN=C1C)c1ccc([N+](=O)[O-])cc1 (stereo unspecified)	·	·	·	·	–	·	·	·
Cc1nc2c(C)cccn2c(=O)c1NC(=O)c1cccs1	66	–	–	–	–	–	–	–
O=C(Nc1nc2ccccc2n1CCN1CCCCC1)c1ccc(Cl)cc1	·	–	–	–	–	–	·	·
Cc1ccc(C(=NNc2ncnc3ccccc23)C(=O)O)cc1	·	·	·	·	–	·	·	·
COc1ccc(-c2sc3ccc(OC)cc3c2-c2ccc(OC)c(F)c2)cc1	–	–	·	–	–	–	·	·
COc1ccc(C2C(=O)c3ccccc3C2=O)cc1OC	60.9	–	·	–	–	–	–	–
CCCC1(c2ccccc2)NC(=O)N(CC(=O)Nc2ccc3c(c2)OCCO3)C1=O (stereo unspecified)	65	–	·	–	–	–	–	–
COc1cc2c(cc1NC(=O)CN(C)Cc1cccc(OC)c1OC)oc1ccccc12	–	–	–	–	–	–	–	–
COC(=O)Cc1ccc(NC(=S)N2CCCCC2C)cc1 (stereo unspecified)	57	–	–	–	–	–	–	–
O=C(Nc1ccc(Br)cc1)c1cnccn1	–	–	–	–	–	–	·	·
S=c1[nH]nc(-c2ccco2)n1N=Cc1cccs1	·	·	·	·	–	·	·	·
